Compounds with a hit are over-represented: about 3.7% of the library has one in this group of screens.
Kir21 block = blocks the mouse Kir2.1 inward-rectifier potassium channel | P35561 | HEK293-Kir2.1, FluxOR thallium flux fluorescence; active compounds read low | B-score at 10 µM | hit rate 0.85% among 310,000;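 active = fluorescence ratio B-score at or below minus 3 SD of library scores, with starting-brightness B-score within 2 SD, cut at about -4.2 in these data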;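 note: channel flux triggered by added potassium and thallium sulfate stimulus; B-score of peak minus minimum fluorescence over baseline after thallium stimulus; more negative B-score means stronger Kir2.1 block with less thallium influx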
hERG rescue = shields human hERG channel from block by proarrhythmic agents. AID 1511. CHO-hERG, FluxOR thallium flux, dofetilide IC70 present. Q12809. activation (rescue from dofetilide block), less the hit threshold, % at 10 µM. hit rate 0.51% among 310,000;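 active = activation above the mean of controls blocked by dofetilide plus 5 SD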;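 note: thallium influx through hERG after potassium depolarization seen as dye fluorescence rise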
KCNQ1 block = blocks the human KCNQ1 potassium channel; P51787; CHO-K1 KCNQ1, FluxOR thallium flux fluorescence; active compounds read high; B-score at 10 µM; hit rate 1.3% among 310,000; AID 2642;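 active = compounds whose thallium flux B-score, printed positive for inhibition, exceeds three library SD while starting fluorescence stays within three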;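 note: channel opened by potassium depolarization with thallium stimulus after 20 min compound exposure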
KCNQ1 pot = potentiators or activators of human KCNQ1 potassium channel. CHO-K1 KCNQ1, thallium flux FluxOR fluorescence; active compounds read high. B-score at 10 µM. hit rate 0.35% among 310,000. P51787;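 active = fluorescence ratio B-score, a plate-corrected score, at least three library SD, with initial intensity B-score within 5 SD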
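Assay system: stable KCNQ1 CHO-K1 line; medium: assay buffer, equal DMSO in all wells; timing: 90 min dye loading and 20 min compound exposure, both at room temperature; technique: kinetic FluxOR thallium fluorescence, 10-s 1-Hz baseline, 110-s post-stimulus read; read-out basis: B score of baseline-normalized fluorescence ratio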
KCNK9 block = blocks the human KCNK9 two-pore domain potassium channel; Q9NPC2; HEK293 KCNK9, FluxOR thallium flux fluorescence; active compounds read low; B-score at 10 µM; hit rate 1.2% among 310,000; AID 488922;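 active = ratio B-score over 3 SD below the library mean, with starting fluorescence within 5 SD of its mean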;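 note: negative B-score means less thallium flux so channel inhibition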
KCNK3 inh = human KCNK3 channel inhibition, primary screen; O14649; CHO-KCNK3 thallium flux, FluxOR fluorescence; active compounds read low; B-score at 10 µM; hit rate 0.84% among 340,000; AID 602410;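 active = B-score under library mean minus 4 SD, starting fluorescence ratio at most library mean plus 5 SD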;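 note: more negative B-score means stronger inhibition of thallium flux through KCNK3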
KCNQ1 block val = human KCNQ1 channel inhibition, validation assay; shares compounds with KCNQ1 block; KCNQ1 cell line, FluxOR thallium flux fluorescence; inhibition, % at 10 µM; hit rate 93% among 1,600;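 active = primary screen active, with duplicate mean exceeding buffer control mean plus 3 SD of buffer wells, cut at about 28% in these data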;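 note: 0% = buffer control ratio and 100% = XE991 inhibitor control ratio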
CHO KCNQ1 ctr = KCNQ1 inhibitor counter-screen hit in parental CHO cells. shares compounds with KCNQ1 block. parental CHO-K1, FluxOR thallium flux fluorescence ratio; active compounds read low; zero means no signal rise above baseline. fluorescence ratio (Tl flux) at 10 µM. hit rate 21% among 1,600;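 active = mean of duplicate thallium-flux fluorescence ratios in parental host cells more than 5 SD below the buffer control mean, cut at about 0.38 in these data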;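 note: ratio is peak minus minimum fluorescence divided by baseline fluorescence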
KCNQ1 ephys val = human KCNQ1 inhibition validated by electrophysiology; shares compounds with KCNQ1 block; KCNQ1-CHO cells, automated patch clamp current; calls only at 10 µM; hit rate 20% among 490;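 active = KCNQ1 current drop exceeding 3 SD of negative control wells, seen in both duplicate runs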;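 note: steady state current during a 2 s step from -80 to +40 mV; negative values mean current inhibition and positive values mean potentiation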
KCNQ2 inh = KCNQ1 inhibitor that also blocks rat KCNQ2 channel. shares compounds with KCNQ1 block. KCNQ2 cells, FluxOR thallium flux fluorescence. inhibition, % at 10 µM. hit rate 71% among 1,600. AID 651746;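 active = mean percent inhibition of the KCNQ2 thallium signal more than 5 SD above the buffer-only control wells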;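 note: KCNQ2 expressed in CHO cells; 0% = buffer control wells and 100% = XE-991 inhibitor control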
KCNQ1-KCNE1 inh = selectivity of KCNQ1 inhibitors: inhibition of human KCNQ1/KCNE1 channel; shares compounds with KCNQ1 block; KCNQ1/KCNE1 cells, FluxOR thallium flux fluorescence; inhibition, % at 10 µM; hit rate 77% among 1,600; AID 652147;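 active = mean percent inhibition of duplicate wells above the buffer-only control mean plus 3 SD of those controls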;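 note: 0% = buffer only wells and 100% = XE-991 inhibitor control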
* hit, by the source's call; i = inactive; . = no result given; + = active, no number.

SMILES	Kir21 block	hERG rescue	KCNQ1 block	KCNQ1 pot	KCNK9 block	KCNK3 inh	KCNQ1 block val	CHO KCNQ1 ctr	KCNQ1 ephys val	KCNQ2 inh	KCNQ1-KCNE1 inh
Cc1ccc(OCC(=O)Nc2cccc(S(=O)(=O)N3CCCCCC3)c2)cc1C	1.02	-12.6	7*	i	i	i	95.5*	0.538	i	98.7%*	65.0%*
O=S(=O)(Nc1ccc(-n2cccc2)cc1)c1ccc(Cl)c(Cl)c1	0.36	-12.5	10*	i	i	i	105.5*	0.422	i	117.3%*	162.5%*
CCSc1nc2cc(C(=O)OC)ccc2c(=O)n1CC	-1.4	1.1	i	i	i	i	.	.	.	.	.
O=C(Nc1cc(Cl)cc(Cl)c1)C(c1ccccc1)N1CCCCC1 (stereo unspecified)	0.57	-8.1	8*	i	i	i	120.5*	0.363*	.	122.3%*	114.0%*
Cc1ccc(NC(=O)C(c2ccc(Cl)cc2Cl)N2CCCC2)cc1 (stereo unspecified)	0.75	-9.3	8*	i	-7.08*	i	91.5*	0.383	+	i	152.5%*
COc1ccc(S(=O)(=O)NCC2CCCN(C(=O)CCSC)C2)cc1 (stereo unspecified)	0.06	-2.6	i	i	i	i	.	.	.	.	.
CCOC(=O)c1cc(C#N)c(Oc2ccccc2)nc1-c1ccccc1	-0.2	-3.0	7*	i	i	i	88.0*	0.329*	.	112.0%*	96.5%*
c1ccc2c(c1)ncn2CCCCOc1ccc2c(c1)CCC2	-0.88	-17.9	7*	i	i	i	118.5*	0.479	i	91.0%*	82.5%*
CC(C)OCCCNC(=O)c1ccc(NC(=O)C2CCCO2)cc1 (stereo unspecified)	0.04	-11.7	i	i	i	i	.	.	.	.	.
S=C(NCCc1cccc(Cl)c1)NC1CCCCC1	-2.42	-9.8	8*	i	i	i	63.5*	0.436	.	73.7%*	56.0%*
OCC1OC(n2ccc3c(SCc4ccccc4)ncnc32)C(O)C1O (stereo unspecified)	.	.	.	.	.	i	.	.	.	.	.
Nc1ccc2nc(-c3ccccc3)c(-c3ccccc3)nc2c1	-6.93	-28.5	15*	i	i	i	148.0*	0.212*	.	i	i
N#CC1=C(N)NC(SCc2ccc(Cl)cc2)=C(C#N)C12CCCCC2	-0.21	-17.8	16*	i	i	i	151.0*	0.376*	.	121.3%*	185.0%*
COc1ccc(-c2cccc(CCC(=O)N3CCN(c4cc(C)ccc4C)CC3)c2)cc1	.	.	.	.	.	i	.	.	.	.	.
S=C(Nc1ccccc1)Nc1ccc(OCc2ccc(Cl)cc2Cl)cc1	-1.49	-4.2	i	i	i	i	.	.	.	.	.
O=C(Nc1nc2ccc(F)cc2s1)C1CCN(S(=O)(=O)c2cc([N+](=O)[O-])ccc2Cl)CC1	0.1	-19.5	15*	i	i	i	158.5*	0.373*	.	118.3%*	197.5%*
Cc1cc(=O)oc2cc(OCC(=O)N3CC(=O)Nc4ccccc43)c(Cl)cc12	.	.	.	.	.	i	.	.	.	.	.
O=C(c1ccc(CS(=O)c2cccc(Cl)c2)o1)N1CCN(c2ccccn2)CC1 (stereo unspecified)	0.67	-13.5	i	i	i	i	.	.	.	.	.
C=CCNc1nc(SC)nc2ccsc12	1.3	-7.3	i	i	i	i	.	.	.	.	.
